Laboratory results as given in PubChem BioAssay AID2656 (Broad Institute, 2010).
Activity calls are given as the source filed them.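 How the source made its calls: active means mean inhibition of serotonin release over both replicates above 50%; inactive means mean inhibition at or below 50%.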

Tested on: Human washed platelets, SFLLRN-induced 14C-serotonin release
Test: blockers of platelet serotonin release via PAR1 – cell-based, 14C-serotonin release, radioactive, mechanism study for platelet granule secretion inhibitor project, late-stage follow-up (AID 2656)
Conditions: at 10 µM; hits give high values
Outline: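 System – 14C-serotonin-labelled washed platelets · Input – 2x10^8 platelets per mL after resuspension · Times – compound pre-incubation 15 min, SFLLRN stimulation 15 min · Signal – beta scintillation counting of supernatant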

| SMILES | inhibition |
| --- | --- |
| O=C(Oc1ccc(Cl)cc1)c1ccc(COC(=O)c2cnccn2)cc1 | 0.5% (inactive) |
| COc1ccc(C(=O)Nc2ccc(N3CCOCC3)cc2)cc1OC | 9.3% (inactive) |
| COC(=O)c1nn(-c2ccc3c(c2)CCN3C(C)=O)cc1O | 12.8% (inactive) |
| COc1cc2c(cc1OC)-c1cc(Nc3ccccc3C)nc(=O)n1CC2 | 94.8% |
| CC(=O)Oc1ccc(-c2nc(-c3cccnc3)no2)cc1 | -5.2% (inactive) |
| COC(=O)c1ccccc1NC(=O)Nc1ccc2c(c1)OCO2 | 15.4% (inactive) |
| CCOc1ccc2nc(NCCO)[nH]c2c1 | 9.75% (inactive) |
